The values that follow come from ChEMBL document CHEMBL1135550, “Highly potent geminal bisphosphonates. From pamidronate disodium (Aredia) to zoledronic acid (Zometa)” (J Med Chem, 2002).

The species entered for series [1] is Mus musculus. The series is described as follows: Inhibition of bone resorption in the calvaria assay of mouse. The class given is functional.
The species named for series [2] is Mus musculus. In words: Inhibition of bone mineralization in the calvaria assay of mouse. The class given is functional.
Series [3] is described as follows: Therapeutic ratio comparing nephrotoxic potential versus bone antiresorptive potency ( reciprocal of ED50 (TPTX assay) / the total urinary malate dehydrogenase excretion). The class given is ADME. The conditions noted are these: urine; read-out: Therapeutic ratio. In a few lines: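 Ratio = (1/TPTX ED50 in mg/kg) ÷ total urinary malate dehydrogenase units, pooled from eight 24-h urine collections after starting repeated sc dosing. ED50 model: young male rats (130-150 g), thyroparathyroidectomized, 4-day recovery; rats with fasting serum Ca above 1.88 mM excluded; groups of 5. Days 5-8: 1,25(OH)2D3 125 pmol/kg sc plus graded sc bisphosphonate. ED50 = dose halving the hypercalcemia (total serum calcium).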

Series [4] has as its system Rattus norvegicus. In words: Effective dose after subcutaneous administration to TPTX rats for 50% reduction of hypercalcemia. The class given is functional. The note with it: sc. The method, boiled down:
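Young male rats (130-150 g) were thyroparathyroidectomized and allowed 4 days to recover, then fasting serum was sampled. Animals with serum Ca above 1.88 mM were discarded, and the rest were randomized into groups of 5. On days 5-8, 1,25(OH)2D3 (125 pmol/kg sc) was given with graded sc doses of bisphosphonate, and total serum calcium was measured. ED50 is the sc dose halving the hypercalcemia.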

Series [5] can be described thus: Ratio of calvaria mineralization to calvaria bone resorption. The class given is functional.
The species entered for series [6] is Rattus norvegicus. In words: Effective dose for increased cancellous bone calcium in young interact rats after a treatment period of 10 days. The class given is functional. The conditions noted are these: 240 h.
The species entered for series [7] is Rattus norvegicus. In words: Effective dose for increased mucosal permeability of perfused ileal loop in rats after a treatment period of 2 hr in intestinal tolerability model. The class given is functional.
For series [8], the species on record is Rattus norvegicus. In words: Effective dose for increased cancellous bone hydroxy proline in young interact rats after a treatment period of 10 days. The conditions noted are these: 240 h. The class given is functional.
The species entered for series [9] is Rattus norvegicus. In words: Effective dose for increased cancellous bone area in young interact rats after a treatment period of 10 days. The class given is functional. The note with it: 240 h.
The species entered for series [10] is Rattus norvegicus. The series is described as follows: Effective dose for increased radiographic bone density in young interact rats after a treatment period of 10 days. The class given is functional. The note with it: 240 h.
The species entered for series [11] is Rattus norvegicus. The series is described as follows: Effective dose for increased urinary excretion of MDH in rats after a treatment period of 14 days in renal tolerability model. The class given is functional, Urine.
Series [12] is filed under the species Rattus norvegicus. The series is described as follows: Effective dose for increased serum urea level rats after a treatment period of 1 hr in renal tolerability model. The class given is functional.
Series [13] is filed under the species Mus musculus. The series is described as follows: Inhibition of mineralization in the calvaria assay of mouse. The class given is functional. The method, boiled down: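 In vitro mineralization assay in mouse calvaria cultures. The read-out is calcium incorporation into the calvaria.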
Series [14] is filed under the species Rattus norvegicus. In words: Effective dose for increased cancellous bone calcium in young intact rats after a treatment period of 10 days. The conditions noted are these: 240 h. The class given is functional.
The species entered for series [15] is Rattus norvegicus. In words: Compound was tested for increased urinary excretion of MDH in rats after a treatment period of 14 days in renal tolerability model. The class given is functional, Urine.
The species entered for series [16] is Rattus norvegicus. The series is described as follows: Compound was tested for increased mucosal permeability of perfused ileal loop in rats after a treatment period of 2 hr in intestinal tolerability model. The class given is functional.
Series [17] is filed under the species Rattus norvegicus. In words: Effective dose for increased cancellous bone hydroxy proline in young intact rats after a treatment period of 10 days. The class given is functional. The conditions noted are these: 240 h.
The species named for series [18] is Rattus norvegicus. The series is described as follows: Effective dose for increased cancellous bone area in young intact rats after a treatment period of 10 days. The class given is functional. The conditions noted are these: 240 h.
Series [19] is filed under the species Rattus norvegicus. The series is described as follows: Effective dose for increased radiographic bone density in young intact rats after a treatment period of 10 days. The class given is functional. The conditions noted are these: 240 h.

The term IC50 denotes the midpoint of a concentration-inhibition curve. A low value points to greater potency. As a reminder, the ED50 is the midpoint of the dose-response relation.

A value given as a limit tells only on which side of the number the result lay.

With `NCCCC(O)(P(=O)(O)O)P(=O)(O)O` [ALENDRONIC ACID], the IC50 in the series listed under Mus musculus [1] is 0.05 µM; in the series filed under Mus musculus [2], 20 µM. Further, in [3], the selectivity ratio amounted to 6.6. Besides, in the series on Rattus norvegicus [4], the ED50 was 8 µg/kg. Moreover, the Ratio in [5] was 400.

As for `NCCC(O)(P(=O)(O)O)P(=O)(O)O` [PAMIDRONIC ACID], the 50% effective dose (ED50) in the series listed under Rattus norvegicus [6] was 22.7 µg/kg; in the series listed under Rattus norvegicus [8], 210 µg/kg; in the series listed under Rattus norvegicus [9], 7.1 µg/kg; in the series filed under Rattus norvegicus [10], 390 µg/kg; in the series on Rattus norvegicus [4], 61 µg/kg. For the same compound, the IC50 was 0.2 µM in the series listed under Mus musculus [1] and 100 µM in the series listed under Mus musculus [13]. Also, the NOL in the series filed under Rattus norvegicus [7] was found to be 10 mM; in the series filed under Rattus norvegicus [11], 0.1 mg/kg. In [3], the selectivity ratio is 1.2. For the same compound, the ED100 in the series listed under Rattus norvegicus [12] amounted to 11000 µg/kg. The Ratio in [5] is 500.

For `O.O=P(O)(O)C(O)(Cn1ccnc1)P(=O)(O)O` [ZOLEDRONIC ACID], the ED50 in the series filed under Rattus norvegicus [14] came to 0.17 µg/kg; in the series filed under Rattus norvegicus [17], 1.1 µg/kg; in the series listed under Rattus norvegicus [18], 0.071 µg/kg; in the series listed under Rattus norvegicus [19], 1.7 µg/kg. Also, the NOL is above 1000 µg/kg in the series filed under Rattus norvegicus [15] and 10 mM in the series filed under Rattus norvegicus [16]. For the same compound, the IC50 in the series listed under Mus musculus [1] was determined as 0.002 µM; in the series filed under Mus musculus [13] it was 30 µM. The compound further yielded an ED100 in the series listed under Rattus norvegicus [12] of 38000 µg/kg. For the same compound, the Ratio in [5] amounted to 15000.
